In ChEMBL document CHEMBL4837218, “Synthesis and in vitro antitumour activity of 4(R)-methyl-3-O-phosphonomethyl-α-l-threose nucleosides” (Eur J Med Chem, 2021):
Activity calls are given as the source filed them. The rule behind the calls is not given here.

Experiments:
[1] = system: MCF7; assay: Anticancer activity against human MCF7 cells assessed as inhibition of cell growth measured after 72 hrs by MTT assay; type: functional, cell-based; settings: MCF7, 72 h
Summary of the method: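 Cells seeded at 3000 exponentially growing cells/well and incubated 12 h at 37 °C. Medium then replaced with fresh medium containing graded compound concentrations for 72 h; 5-FU positive control. MTT (5 mg/mL solution) added for 4 h, formazan dissolved in DMSO, absorbance read at 570 nm (reference 630 nm). Relative percentage inhibition of viable cells calculated; IC50 reported as mean ± standard deviation.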

[2] = system: MDA-MB-231; assay: Potency index, ratio of 5-FU IC50 to test compound IC50 for anticancer activity against human MDA-MB-231 cells measured after 72 hrs by MTT assay; type: functional
Summary of the method: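 MTT assay: 3000 exponentially growing cells per well, 12 h at 37 °C. Medium replaced with compound at a range of concentrations for 72 h. MTT (5 mg/mL stock) added for 4 h, formazan dissolved in DMSO. Absorbance read at 570 nm (reference 630 nm); percent inhibition gives IC50. Index is 5-FU IC50 divided by test-compound IC50.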

[3] = system: MCF7; assay: Cell cycle arrest in human MCF7 cells assessed as accumulation at S phase at 1 uM measured after 48 hrs by propidium iodide staining based flow cytometry (reference value: 25.34 %); type: functional
[4] = system: MCF7; assay: Cell cycle arrest in human MCF7 cells assessed as accumulation at G1 phase at 2 uM measured after 48 hrs by propidium iodide staining based flow cytometry (reference value: 70.09 %); type: functional
[5] = system: MDA-MB-231; assay: Cell cycle arrest in human MDA-MB-231 cells assessed as accumulation at G2/M phase at 3 uM measured after 48 hrs by propidium iodide staining based flow cytometry (reference value: 15.46 %); type: functional
[6] = system: MDA-MB-231; assay: Cell cycle arrest in human MDA-MB-231 cells assessed as accumulation at S phase at 6 uM measured after 48 hrs by propidium iodide staining based flow cytometry (reference value: 35.54 %); type: functional
[7] = system: MCF7; assay: Induction of apoptosis in human MCF7 cells assessed as early apoptotic cells at 1 uM measured after 48 hrs by Annexin V-FITC/propidium iodide staining based flow cytometric analysis (reference value: 3 %); type: functional
[8] = system: MCF7; assay: Induction of apoptosis in human MCF7 cells assessed as late apoptotic cells at 2 uM measured after 48 hrs by Annexin V-FITC/propidium iodide staining based flow cytometric analysis (reference value: 0.6 %); type: functional
[9] = system: MCF7; assay: Induction of apoptosis in human MCF7 cells assessed as late apoptotic cells at 4 uM measured after 48 hrs by Annexin V-FITC/propidium iodide staining based flow cytometric analysis (reference value: 0.6 %); type: functional
[10] = system: MDA-MB-231; assay: Induction of apoptosis in human MDA-MB-231 cells assessed as late apoptotic cells at 3 uM measured after 48 hrs by Annexin V-FITC/propidium iodide staining based flow cytometric analysis (reference value: 0.3%); type: functional
[11] = system: MCF7; assay: Induction of mitochondrial membrane potential loss in human MCF7 cells assessed as red fluorescence intensity at 1 uM measured after 48 hrs by JC1 staining-based flow cytometry analysis (reference value: 91.9%); type: functional
[12] = system: MDA-MB-231; assay: Induction of mitochondrial membrane potential loss in human MDA-MB-231 cells assessed as red fluorescence intensity at 6 uM measured after 48 hrs by JC1 staining-based flow cytometry analysis (reference value: 99.2 %); type: functional
[13] = system: MCF7; assay: Induction of DNA damage in human MCF7 cells assessed as increase in Chk1 protein expression at 1 to 4 uM measured after 48 hrs by western blot analysis; type: functional, cell-based; settings: dose 1-4 µM
Summary of the method: (§1)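 Cells exposed to graded concentrations for 48 h, then proteins extracted. Run on SDS-PAGE (5–15% gels) and transferred to nitrocellulose. Blocked 2 h in 5% nonfat milk in PBS/0.1% Tween 20, primary antibody overnight at 4 °C, biotin-conjugated secondary 1 h. Visualized on X-ray film with densitometric quantitation; three independent experiments.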

[14] = system: MCF7; assay: Induction of G2/M phase cell cycle arrest in human MCF7 cells assessed as decrease in cyclinB1 protein expression at 1 to 4 uM measured after 48 hrs by western blot analysis; type: functional, cell-based; settings: dose 1-4 µM; summary of the method: as §1
[15] = system: MDA-MB-231; assay: Induction of DNA damage in human MDA-MB-231 cells assessed as increase in Chk1 protein expression at 3 to 9 uM measured after 48 hrs by western blot analysis; type: functional, cell-based; settings: dose 3-9 µM; summary of the method: as §1
[16] = system: MCF7; assay: Induction of apoptosis in human MCF7 cells assessed as increase in Bad protein expression at 1 to 4 uM measured after 48 hrs by western blot analysis; type: functional, cell-based; settings: dose 1-4 µM
Summary of the method: (§2)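 MCF-7 and MDA-MB-231 breast cancer cells treated 48 h with a concentration series, then lysed for protein. SDS-PAGE on 5–15% gels, transfer to nitrocellulose. Blocked 2 h in 5% nonfat milk/PBS-0.1% Tween 20, primary antibodies overnight at 4 °C, biotin-conjugated secondary 1 h. X-ray film detection with densitometric quantification.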

[17] = system: MDA-MB-231; assay: Induction of apoptosis in human MDA-MB-231 cells assessed as increase in Bax to Bcl2 ratio at 3 to 9 uM measured after 48 hrs by western blot analysis; type: functional, cell-based; settings: dose 3-9 µM; summary of the method: as §2
[18] = system: MDA-MB-231; assay: Induction of apoptosis in human MDA-MB-231 cells assessed as increase in Noxa protein expression at 3 to 9 uM measured after 48 hrs by western blot analysis; type: functional, cell-based; settings: dose 3-9 µM; summary of the method: as §2
[19] = system: MCF7; assay: Cell cycle arrest in human MCF7 cells assessed as accumulation of cells at G2/M phase at 4 uM in presence of inhibitor cdc25c inhibitor, NSC663284 measured after 48 hrs by PI staining based flow cytometry; type: functional
Summary of the method: (§3)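 Four arms (untreated, test compound alone, 0.3 NSC663284 alone, combination) applied to cells for 48 h. Cells were fixed in 70% ice-cold ethanol at 4 °C overnight and stained with RNase/PI for 30 min in the dark. G2/M fraction was read by flow cytometry.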

[20] = system: MDA-MB-231; assay: Cell cycle arrest in human MDA-MB-231 cells assessed as accumulation of cells at G2/M phase at 9 uM in presence of cdc25c inhibitor, NSC663284 measured after 48 hrs by PI staining based flow cytometry; type: functional; summary of the method: as §3
[21] = system: MCF7; assay: Induction of G2/M phase cell cycle arrest in human MCF7 cells assessed as upregulation of cdc25c protein expression at 4 uM measured after 48 hrs in presence of cdc25c inhibitor, NSC663284 by western blot analysis; type: functional, cell-based
Summary of the method: (§4)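 Four groups (untreated, test compound, 0.3 NSC663284, combination) treated 48 h before protein extraction. Lysates resolved by SDS-PAGE (5–15%) and blotted to nitrocellulose. Blocked 2 h in 5% milk/PBS-0.1% Tween 20, primary antibody overnight at 4 °C, biotinylated secondary 1 h. Detected on X-ray film and quantified by densitometry.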

[22] = system: MCF7; assay: Induction of G2/M phase cell cycle arrest in human MCF7 cells assessed as upregulation of p-cdc25c protein expression at 4 uM measured after 48 hrs in presence of cdc25c inhibitor, NSC663284 by western blot analysis; type: functional, cell-based; summary of the method: as §4
[23] = system: MDA-MB-231; assay: Induction of G2/M phase cell cycle arrest in human MDA-MB-231 cells assessed as downregulation of p-cdc2 protein expression at 9 uM measured after 48 hrs in presence of cdc25c inhibitor, NSC663284 by western blot analysis; type: functional, cell-based

C[C@H]1O[C@@H](n2cnc3c(N)nc(F)nc32)[C@H](O)[C@H]1OCP(=O)([O-])[O-].[Na+].[Na+]
IC50 [1]: 0.476 µM | Ratio IC50 [2]: 47 | Activity [3]: 18.63% | Activity [4]: 41.43% | Activity [5]: 20.27% | Activity [6]: 31.86% | Activity [7]: 15.5% | Activity [8]: 6.5% | Activity [9]: 8.7% | Activity [10]: 13% | Activity [11]: 90.9% | Activity [12]: 63.8% | Activity [13]: Active | Activity [14]: Active | Activity [15]: Active | Activity [16]: Active | Activity [17]: Active | Activity [18]: Active | Activity [19]: inactive | Activity [20]: inactive | Activity [21]: inactive | Activity [22]: inactive | Activity [23]: inactive
